{
  "source": "ChEMBL document CHEMBL4270573",
  "about": "“Novel nicotinoyl pyrazoline derivates bearing N-methyl indole moiety as antitumor agents: Design, synthesis and evaluation” (Eur J Med Chem, 2018)",
  "key": {"HepG2 [1]": {"tested_on": "HepG2", "assay": "Induction of apoptosis in human HepG2 cells assessed as late apoptotic cells at 0.060 uM after 24 hrs by Annexin V-FITC/propidium iodide staining based flow cytometric analysis (reference value: 2.93%)", "assay_type": "functional", "summary_of_the_method": "(§1)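 HepG2 and HeLa cells were exposed to 0, 0.02, 0.040, 0.060, 0.080 and 0.10 µM for 6, 12 and 24 h. Cells were double-stained with Annexin V-FITC/PI and read by flow cytometry. Apoptotic rate was the percentage of FITC-positive cells, counting early plus late apoptotic.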"}, "HepG2 [2]": {"tested_on": "HepG2", "assay": "Induction of apoptosis in human HepG2 cells assessed as late apoptotic cells at 0.10 uM after 24 hrs by Annexin V-FITC/propidium iodide staining based flow cytometric analysis (reference value: 2.93%)", "assay_type": "functional", "summary_of_the_method": "as §1"}, "HepG2 [3]": {"tested_on": "HepG2", "assay": "Induction of apoptosis in human HepG2 cells assessed as late apoptotic cells at 0.040 uM after 24 hrs by Annexin V-FITC/propidium iodide staining based flow cytometric analysis (reference value: 2.93%)", "assay_type": "functional", "summary_of_the_method": "as §1"}, "Mus musculus [4]": {"tested_on": "Mus musculus", "assay": "Nephrotoxicity in nude mouse xenografted with human HeLa cells assessed as edema in kidney at 10 to 20 mg/kg, ip after 14 days by hematoxylin and eosin staining based microscopic analysis", "assay_type": "toxicity, organism-based", "conditions": "in vivo, 336 h"}, "MCF7": {"tested_on": "MCF7", "assay": "Growth inhibition of human MCF7 cells after 48 hrs by MTT assay", "assay_type": "functional", "conditions": "MCF7, 48 h", "summary_of_the_method": "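Proliferation read-out; GI50 taken as the concentration giving 50% reduction of cancer cell proliferation.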"}, "Mus musculus [5]": {"tested_on": "Mus musculus", "assay": "Nephrotoxicity in nude mouse xenografted with human HeLa cells assessed as cellular inflammatory infiltration in kidney at 10 to 20 mg/kg, ip after 14 days by hematoxylin and eosin staining based microscopic analysis", "assay_type": "toxicity, organism-based", "conditions": "in vivo, 336 h"}, "Bos taurus": {"species_on_record": "Bos taurus", "assay": "Inhibition of colchicine binding to calf brain tubulin preincubated for 1 hr followed by colchicine addition measured after 1 hr by UPLC-MS/MS analysis"}},
  "note": "Calls of active or inactive are those of the source. No cut-off for these calls is given here.",
  "data": [
    {"smiles": "COc1cccc(C2=NN(C(=O)c3ccc(C)nc3)C(c3cn(C)c4ccc(OC)cc34)C2)c1", "note": "(configuration not stated)", "values": [
      {"measurement": "Activity", "setting": "HepG2 [1]", "result": 4.9, "unit": "%"},
      {"measurement": "Activity", "setting": "HepG2 [2]", "result": 8.33, "unit": "%"},
      {"measurement": "Activity", "setting": "HepG2 [3]", "result": 6.24, "unit": "%"},
      {"measurement": "Activity", "setting": "Mus musculus [4]", "result": "Non-Toxic"},
      {"measurement": "GI50", "setting": "MCF7", "result": 90, "unit": "nM"},
      {"measurement": "Activity", "setting": "Mus musculus [5]", "result": "Non-Toxic"},
      {"measurement": "inhibition", "setting": "Bos taurus", "result": "Active"}
    ]}
  ]
}
